Hits are enriched below; roughly 4% of the tested compounds scored in any of these assays.
Insulin prom inh: TRM-6 insulin promoter activity inhibition; TRM-6 cells (human fetal islet line), insulin promoter-eGFP reporter, imaging; reporter expression induced with tamoxifen; inhibition, % at 2 µM; actives 0.9% (n = 130,000);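 active = inhibition above the mean plus 3 SD, with well images judged a real hit on visual review, cut at about 60% in these data, passing the limit was not always enough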
Yeast life ext: extends the lifespan of yeast; S. cerevisiae growth with nicotinamide, OD615; deaD strain in restrictive glucose medium; inhibition of the nicotinamide effect, % at 10 µM; actives 0.68% (n = 130,000);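 active = inhibition above a set limit, placed 3 SD over the median of all compounds, cut at about 26% in these data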;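 note: 0% = nicotinamide-treated wells and 100% = cells grown without nicotinamide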
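System: DeaD-strain S. cerevisiae / Buffer or medium: CSMM-D, restrictive glucose (dextrose) synthetic minimal medium / Probe or stimulus: nicotinamide, 1.5 mM, co-present with compound / Compound: one concentration, 10 µM, DMSO 0.25% / Incubation: 48 h compound exposure at 30 °C, humidified / Technique: optical density (absorbance) at 615 nm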
Mdm2 ligase inh: blocks human Mdm2 ubiquitin ligase activity; actives 0.11% (n = 210,000); signal enhancement, % at 5 µM; Q00987; cell-based MDM2 ubiquitination luciferase reporter, 2 h; 0 = plate control, 100 = twice control, blank-subtracted;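 active = signal enhancement of 30% or more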;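 note: luminescence tracks abundance of the self-degrading MDM2-luciferase fusion protein; higher signal means inhibition of MDM2 E3 ligase activity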
Target sequence (Q00987 whole entry, looked up, the tested form may be a part): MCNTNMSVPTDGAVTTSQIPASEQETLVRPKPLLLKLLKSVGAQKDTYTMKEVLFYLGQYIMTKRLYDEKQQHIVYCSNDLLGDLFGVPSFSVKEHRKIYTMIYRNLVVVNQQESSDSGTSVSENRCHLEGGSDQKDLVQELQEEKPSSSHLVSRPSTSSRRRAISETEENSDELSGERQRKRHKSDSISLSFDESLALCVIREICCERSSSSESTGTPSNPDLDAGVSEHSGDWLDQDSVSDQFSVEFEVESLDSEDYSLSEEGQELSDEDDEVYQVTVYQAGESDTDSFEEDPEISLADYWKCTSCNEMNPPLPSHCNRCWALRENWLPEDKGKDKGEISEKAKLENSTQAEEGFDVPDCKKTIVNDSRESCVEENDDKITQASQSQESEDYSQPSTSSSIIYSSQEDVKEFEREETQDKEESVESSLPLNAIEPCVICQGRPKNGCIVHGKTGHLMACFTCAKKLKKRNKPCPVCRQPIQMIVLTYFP
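Test system: stable mammalian line carrying autodegrading MDM2–luciferase fusion reporter; quantity: 2000 cells in each well; times: 4 h cell settling then 2 h compound exposure, 37 °C; detection: luminescence with SteadyLite reagent, 15 min at room temperature; evaluation: percent signal gain over controls, blank-subtracted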
Yeast growth inh: reduces growth of yeast BB579 in restrictive medium; inhibition, % at 10 µM; actives 0.51% (n = 140,000); S. cerevisiae BB579 growth, OD615, 48 h;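 active = inhibition above a set limit, 3 SD over the mean compound inhibition, cut at about 44% in these data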
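Assay system – yeast BB579 (DeaD) · Dosing – single compound dose of 10 µM, 0.25% DMSO final · Detection – OD615 turbidity measurement · Buffer or medium – CSMM-D restrictive synthetic medium containing dextrose (glucose) · Benchmarks – positive control amphotericin B 10 µg/mL · Incubation – 48 h exposure, 30 °C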
RAM network inh: blocks the yeast RAM network; AID 868; inhibition, % at 50 µM; S. cerevisiae dse1pr::URA3 reporter, 5-FOA growth OD615, 2 d; analog-sensitive cbk1-as2 kinase mutant strain; actives 1.8% (n = 190,000);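 active = inhibition above a set limit, 3 SD over mean compound inhibition, cut at about 8.4% in these data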;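 note: 0% = DMSO-only wells with no growth and 100% = 10 µM 1-NA-PP1 full growth; inhibition rescues growth on 5-FOA so higher OD means more RAM inhibition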
Measles CPE: protection of cells from measles virus; Measles virus-infected cells, CPE protection, absorbance; protection (pct of control), % at 4 µM; actives 1.5% (n = 140,000); AID 841; in the data active = protection mostly above about 24%, no sharp cut-off; inactive = mostly below about 26%
* = called active by the depositor; . = not tested or not shown.

SMILES	Insulin prom inh	Yeast life ext	Mdm2 ligase inh	Yeast growth inh	RAM network inh	Measles CPE
CC(C)CN(CC(C)C)C(=O)C1C2c3ccccc3C(c3ccccc32)C1C(=O)O (centres undefined)	.	.	7	.	1	.
CCOC(=O)C(=CNc1ccc(C(O)(C(=O)OCC)C(F)(F)F)cc1C)C(=O)OCC (centres undefined)	-33	1	1	-30	8.7*	8
Clc1ccc(COC(Cn2ccnc2)c2ccc(Cl)cc2Cl)cc1 (centres undefined)	-45	-9	.	97*	-1	3
CCOC(=O)CC(NC(=O)C(Cc1ccc(N(CCCl)CCCl)cc1)NC(C)=O)C(=O)OCC (centres undefined)	-79	.	-6	.	4	.
CS(=O)(=O)NCc1nnc2n1-c1ccc(Cl)cc1C(c1ccccc1)=NC2	-33	4	1	-21	0	28*
CC(C)(C)N1C(=O)NC(=O)/C(=C\c2ccc3c(c2)CCN3CCCCl)C1=O	.	.	4	.	.	.
Cc1ccc2nc3c(cc2c1)CC1(C(=O)N(C)C(=O)N(C)C1=O)C1CCCCN31 (centres undefined)	.	-6	-15	-21	-1	34*
CN1/C(=C\C=Nc2ccccc2)C(C)(C)c2ccccc21	.	1	-14	-18	1	9
COc1cc(OC)cc(-n2nc(C(=O)N3CCC4(CC3)OCCO4)c3ccccc3c2=O)c1	.	-1	-17	-22	0	52*
CC(=NCCO)c1c(O)n(C2CCCCC2)c(=O)[nH]c1=O	21	-4	-15	-19	2	11
O=P(Nc1ccccc1)(Oc1ccccc1)Oc1ccccc1	.	.	-4	.	.	.
Cc1cc(C)cc(N2C(=O)NC(=O)/C(=C/c3cccn3-c3ccc(Cl)cc3)C2=O)c1	18	-2	.	-6	4	8
O=C(c1cc2cc3ccc(Cl)cc3nc2o1)N1CCC2(CC1)OCCO2	84*	-9	-11	-21	5	12
CC1(C)CSC(=NCc2ccccc2)N1	.	.	-15	.	1	.
Cc1ncc(CN2CCCC(C(=O)c3sccc3C)C2)s1 (centres undefined)	.	.	-23	.	-1	.
COc1cccc(-n2nc(C(=O)N3CCC4(CC3)OCCO4)c3ccccc3c2=O)c1	.	1	-15	-29	3	27
Cc1cccc(CN(C)C)c1OC(=O)N(C)C	.	29*	-10	19	1	3
CN(C)C(=O)Oc1ccc(OC(=O)c2ccccc2)cc1	.	-24	-28	-33	4	11
CCOc1ccccc1OCC(=O)Nc1ccc(Cl)cc1C(=O)c1ccccc1	-50	0	-5	-20	9.6*	6
C[C@H]1CCC[C@@H](O)CCC/C=C/c2cc(O)cc(O)c2C(=O)O1	60	6	6	-53	1	117*
O=C1/C(=C/c2cccc([N+](=O)[O-])c2)N2CCC1CC2	.	36*	8	-37	1	4
COc1cccc(CCNCc2ccc(SC)cc2)c1	.	5	-16	0	0	14
O=C(c1ccccc1)C(CN1CCCC1)c1ccccc1 (centres undefined)	-42	56*	-10	-43	3	22*
O=C(c1ccc(N2CC3CC(C2)c2cccc(=O)n2C3)c([N+](=O)[O-])c1)N1CCCC1 (centres undefined)	-56	.	-2	.	0	.
CCn1c(O)c(C=Nc2ccc(S(N)(=O)=O)cc2)c(=O)n(CC)c1=S	-50	3	-6	-23	6	12
O=C1NC(=S)N(C2CC2)C(=O)/C1=C/c1ccc2c(c1)CCN2CCCCl	12	27*	-16	-15	3	8
CNC(C(=O)c1ccccc1)C(OC)c1ccc(C)cc1 (centres undefined)	-17	6	-1	-41	1	6
C=C1C(=O)O[C@H]2C[C@@H](C)[C@@H]3C=CC(=O)[C@@]3(C)C[C@H]12	.	.	35*	.	.	.
CCN(CC)c1ccc(/C=N/c2sc3c(c2C#N)C2CCN3CC2)c(O)c1	-285	-3	-13	-22	0	4
